Measurements taken from ChEMBL document CHEMBL1147113, “Miltefosine (hexadecylphosphocholine) inhibits cytochrome c oxidase in Leishmania donovani promastigotes” (Antimicrob Agents Chemother, 2007).
Calls of active or inactive are those of the source. The rule behind the calls is not given here.

How the values were obtained:
Leishmania donovani [1] = experiment: Growth inhibition of Leishmania donovani MHOM/SD/00/1S-2D promastigotes at 40 uM assessed as inhibition of MTT reduction after 14 hrs; format: functional, organism-based
How it was run: (§1)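 Late-exponential promastigotes at 2 × 10⁶ cells/ml in RPMI-10% HIFCS with drug, 14 h at 25°C. Washed at 4°C in Hanks-10 mM glucose, then given 0.5 mg/ml MTT for 2 h. Formazan dissolved in 10% SDS and read at 595 nm. Triplicates, at least two experiments; EC50 by Litchfield-Wilcoxon.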

Leishmania donovani [2] = experiment: Decrease in intracellular ATP level in Leishmania donovani 3-Luc promastigotes assessed as decrease in luminescence relative to control; format: functional, organism-based
Leishmania donovani [3] = experiment: Inhibition of TMPD-ascorbate-dependent oxygen consumption in digitonin-permeabilized Leishmania donovani MHOM/SD/00/1S-2D promastigotes at 25 uM after 14 hrs; format: functional, organism-based
Leishmania donovani [4] = experiment: Effect on mitochondrial membrane potential in Leishmania donovani MHOM/SD/00/1S-2D promastigotes by measuring the decrease in rhodamine 123 accumulation after 14 hrs; format: functional, organism-based
How it was run: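 After 14 h of drug exposure at 25°C, parasites washed twice at 4°C in Hanks-glucose and loaded with rhodamine 123 (0.3 μg/ml, 5 min, 37°C). Washed again, resuspended at 2 × 10⁶ cells/ml and read by flow cytometry (ex 488/em 525 nm; 20,000 events). Geometric mean fluorescence recorded; 10 mM KCN-poisoned cells served as depolarized control.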

Leishmania donovani [5] = experiment: Effect on mitochondrial function in Leishmania donovani MHOM/SD/00/1S-2D promastigotes assessed as decrease in oxygen consumption at 10 uM after 14 hrs relative to control; format: functional; set-up: scale not given: the % may be the effect or the level left
How it was run: (§2)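 Promastigotes incubated 14 h at 25°C with drug in RPMI-10% HIFCS at 2 × 10⁶ cells/ml. They were then washed and resuspended in respiration buffer at 10⁸ cells/ml with 5 mM succinate and 1 mg/ml BSA. Clark-electrode O₂ uptake at 25°C, given as nmol O₂/min/10⁸ cells and as % of untreated.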

Leishmania donovani [6] = experiment: Effect on plasma membrane integrity in Leishmania donovani MHOM/SD/00/1S-2D promastigotes assessed as SYTOX green fluorescence at 40 uM after 14 hrs; format: functional
How it was run: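 Cells at 2 × 10⁶/ml in RPMI-10% HIFCS given increasing drug concentrations, 14 h at 25°C. Washed twice in Hanks-glucose and stained with 1 μM SYTOX green for 5 min in the dark. Fluorescence read at ex 485/em 520 nm and expressed as % of maximal signal after 0.1% Triton X-100.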

Leishmania donovani [7] = experiment: Effect on oxygen consumption rate in digitonin-permeabilized Leishmania donovani MHOM/SD/00/1S-2D promastigotes assessed as decrease in state 3 respiration at 25 uM after 14 hrs; format: functional; set-up: scale not given: the % may be the effect or the level left
Leishmania donovani [8] = experiment: Effect on apoptosis induction in Leishmania donovani MHOM/SD/00/1S-2D promastigotes assessed as accumulation in sub-G1 phase at 20 uM after 24 hrs by propidium iodide staining
Leishmania donovani [9] = experiment: Inhibition of Leishmania donovani cytochrome c reductase at 40 uM
How it was run: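 Same L. donovani mitochondrial fraction (200 μg/ml protein, 0.02% TX-100, 75 mM sodium phosphate pH 7.4), with CcO first blocked by 10 mM KCN and oxidized cytochrome c as acceptor. Reaction started with 5 mM succinate; A550 change monitored. Controls lacked succinate or contained 2 μM antimycin A. HePC tested at 40 μM.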

Leishmania donovani [10] = experiment: Effect on mitochondrial function in Leishmania donovani MHOM/SD/00/1S-2D promastigotes assessed as decrease in oxygen consumption at 40 uM after 14 hrs relative to control; format: functional; set-up: scale not given: the % may be the effect or the level left; how it was run: as §2
Leishmania donovani [11] = experiment: Inhibition of Leishmania donovani cytochrome c oxidase
Leishmania donovani [12] = experiment: Growth inhibition of Leishmania donovani MHOM/SD/00/1S-2D promastigotes assessed as inhibition of MTT reduction after 14 hrs; format: functional, organism-based; how it was run: as §1
Leishmania donovani [13] = experiment: Effect on mitochondrial function in Leishmania donovani MHOM/SD/00/1S-2D promastigotes assessed as decrease in oxygen consumption at 20 uM after 14 hrs relative to control; format: functional; set-up: scale not given: the % may be the effect or the level left; how it was run: as §2

inhibition (Leishmania donovani [9]): 5%
Activity (Leishmania donovani [11]): Dose-dependent effect
SMILES: CCCCCCCCCCCCCCCCOP(=O)([O-])OCC[N+](C)(C)C [MILTEFOSINE]
Activity (Leishmania donovani [1]): Active
Activity (Leishmania donovani [2]): Active
Activity (Leishmania donovani [3]): Active
Activity (Leishmania donovani [4]): Dose-dependent effect
Activity (Leishmania donovani [5]): 95.4%
Activity (Leishmania donovani [6]): 10%
Activity (Leishmania donovani [7]): 40%
Activity (Leishmania donovani [8]): 38%
Activity (Leishmania donovani [10]): 44.4%
EC50 (Leishmania donovani [12]): 10.2 µM
Activity (Leishmania donovani [13]): 75%
